Paper PMC8367640 (Journal of Applied Glycoscience, 2021)

Test system: BlAga3
Assay: HPAEC-PAD of released products
Assay type: biochemical, Bifidobacterium longum subsp. longum
Conditions: 50 mM sodium acetate pH 6.0, 45 °C, 20 min
Summary of the method: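 His-tagged recombinant BlAga3, TALON-purified (50 mM imidazole fraction, desalted). Enzyme in 50 mM sodium acetate pH 6.0 at 45 °C for 20 min: 0.20 μg/mL with 0.1–10 mM α-D-Gal-(1→3)-L-Ara, or 0.79 μg/mL with 1.0–50 mM raffinose. Stopped with 5 % TCA; released sugars quantified by HPAEC-PAD (NaOH/sodium acetate gradient).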

Km (0.1–10 mM substrate) [mM] | Km (1.0-50 mM substrate) [mM] | Compound
0.774 ± 0.014 |  | OC[C@H]1O[C@H](O[C@H]2[C@@H](O)COC(O)[C@@H]2O)[C@H](O)[C@@H](O)[C@H]1O (stereo partly drawn) [GA, α-D-Gal-(1→3)-L-Ara]
 | 29.5 ± 1 | OC[C@H]1O[C@H](OC[C@H]2O[C@H](O[C@]3(CO)O[C@H](CO)[C@@H](O)[C@@H]3O)[C@H](O)[C@@H](O)[C@@H]2O)[C@H](O)[C@@H](O)[C@H]1O [Raffinose]
